According to article PMC8530978 (Bioorganic chemistry, 2021):

Experiments:
[1] = system: NCI sixty human tumor cell line panel; test: NCI sixty human tumor cell line panel, single dose 10 μM; format: cell-based; settings: for activity at 10 µM: read-out: Mean % growth at 10 μM; for growth inhibition activity (in words): NCI 60 single dose 10 μM; for Mean % growth at 10 μM: mean growth percent over NCI 60 panel, single dose 10 μM
[2] = target: HDAC2 (Homo sapiens, UniProt Q92769); test: HDAC-Glo inhibitor testing with recombinant HDAC2; format: biochemical
[3] = target: HDAC1 (Homo sapiens, UniProt Q13547); test: HDAC-Glo inhibitor testing with recombinant HDAC1; format: biochemical
[4] = target: T1, HDAC8 (Homo sapiens, UniProt Q9BY41); test: HDAC-Glo inhibitor testing with recombinant HDAC8; format: biochemical; settings: for remaining activity at 100 µM: read-out: HDAC8 activity remaining
T1 sequence (Q9BY41 1-377): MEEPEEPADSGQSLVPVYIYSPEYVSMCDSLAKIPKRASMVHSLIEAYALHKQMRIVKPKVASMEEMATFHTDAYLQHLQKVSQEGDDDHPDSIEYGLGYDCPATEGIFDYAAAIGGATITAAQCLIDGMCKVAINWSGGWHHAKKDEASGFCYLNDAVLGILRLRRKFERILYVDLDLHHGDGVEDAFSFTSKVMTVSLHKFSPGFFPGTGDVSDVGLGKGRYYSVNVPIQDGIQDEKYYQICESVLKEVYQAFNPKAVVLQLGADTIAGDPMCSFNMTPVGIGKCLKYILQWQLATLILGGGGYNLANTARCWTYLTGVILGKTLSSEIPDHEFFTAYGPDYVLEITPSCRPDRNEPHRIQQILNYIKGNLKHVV

[5] = target: T2, HDAC6 (Homo sapiens, UniProt Q9UBN7); test: HDAC-Glo inhibitor testing with recombinant HDAC6; format: biochemical
T2 sequence (Q9UBN7 1-1215): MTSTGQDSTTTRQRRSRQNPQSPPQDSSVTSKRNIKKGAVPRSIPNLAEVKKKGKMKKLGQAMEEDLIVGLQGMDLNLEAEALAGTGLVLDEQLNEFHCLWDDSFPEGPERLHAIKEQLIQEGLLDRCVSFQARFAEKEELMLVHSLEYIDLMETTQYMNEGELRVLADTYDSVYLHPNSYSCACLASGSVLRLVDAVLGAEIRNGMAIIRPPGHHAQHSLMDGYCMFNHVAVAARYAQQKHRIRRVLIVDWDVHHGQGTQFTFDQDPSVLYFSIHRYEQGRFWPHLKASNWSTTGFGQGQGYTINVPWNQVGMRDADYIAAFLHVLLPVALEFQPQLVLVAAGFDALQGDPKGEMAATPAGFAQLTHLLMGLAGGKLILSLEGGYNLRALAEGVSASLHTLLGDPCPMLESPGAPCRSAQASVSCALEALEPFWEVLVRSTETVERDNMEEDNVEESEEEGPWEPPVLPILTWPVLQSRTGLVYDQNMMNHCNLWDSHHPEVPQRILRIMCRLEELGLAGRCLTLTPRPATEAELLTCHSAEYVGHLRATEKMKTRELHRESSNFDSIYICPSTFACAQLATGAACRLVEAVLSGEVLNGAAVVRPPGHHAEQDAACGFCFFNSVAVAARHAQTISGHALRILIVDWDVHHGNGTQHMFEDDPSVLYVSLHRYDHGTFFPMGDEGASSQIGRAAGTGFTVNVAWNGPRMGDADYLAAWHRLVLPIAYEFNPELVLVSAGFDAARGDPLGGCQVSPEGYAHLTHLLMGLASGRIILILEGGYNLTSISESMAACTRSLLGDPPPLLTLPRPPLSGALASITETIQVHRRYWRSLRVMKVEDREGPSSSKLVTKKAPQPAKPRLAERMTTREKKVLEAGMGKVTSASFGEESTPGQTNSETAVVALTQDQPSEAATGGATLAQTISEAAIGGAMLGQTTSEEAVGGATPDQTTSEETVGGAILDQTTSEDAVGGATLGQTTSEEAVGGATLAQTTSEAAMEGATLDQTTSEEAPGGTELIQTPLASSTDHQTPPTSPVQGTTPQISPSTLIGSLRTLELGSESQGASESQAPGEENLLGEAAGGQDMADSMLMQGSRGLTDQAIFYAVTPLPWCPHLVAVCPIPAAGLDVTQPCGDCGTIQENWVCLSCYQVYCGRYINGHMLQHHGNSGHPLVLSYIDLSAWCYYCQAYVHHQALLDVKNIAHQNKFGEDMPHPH

[6] = target: HDAC3 (Homo sapiens, UniProt O15379); test: HDAC-Glo inhibitor testing with recombinant HDAC3; format: biochemical
[7] = system: mitotic spindle of HeLaM cells; format: cell-based; settings: compound 10 μM + MG132 + ZM447439 (DMSO+MG132+ZM447439 3%)
[8] = system: HeLaM cells; test: Flow cytometry cell cycle analysis; format: cell-based; settings: 72 hr post treatment (DMSO 14%)
Method in brief: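 5 × 10^5 HeLaM cells plated, treated next day with test compound or DMSO for 24, 48 or 72 h. All cells (floating and attached) collected and fixed in 70% ethanol (final). […] 10 μg/ml, 30 min, 37 °C, then propidium iodide in PBS + 2% FBS. SubG1 gated; subG1 excluded before modeling live-cell cycle distribution.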

HDAC2, sequence (Q92769 whole entry): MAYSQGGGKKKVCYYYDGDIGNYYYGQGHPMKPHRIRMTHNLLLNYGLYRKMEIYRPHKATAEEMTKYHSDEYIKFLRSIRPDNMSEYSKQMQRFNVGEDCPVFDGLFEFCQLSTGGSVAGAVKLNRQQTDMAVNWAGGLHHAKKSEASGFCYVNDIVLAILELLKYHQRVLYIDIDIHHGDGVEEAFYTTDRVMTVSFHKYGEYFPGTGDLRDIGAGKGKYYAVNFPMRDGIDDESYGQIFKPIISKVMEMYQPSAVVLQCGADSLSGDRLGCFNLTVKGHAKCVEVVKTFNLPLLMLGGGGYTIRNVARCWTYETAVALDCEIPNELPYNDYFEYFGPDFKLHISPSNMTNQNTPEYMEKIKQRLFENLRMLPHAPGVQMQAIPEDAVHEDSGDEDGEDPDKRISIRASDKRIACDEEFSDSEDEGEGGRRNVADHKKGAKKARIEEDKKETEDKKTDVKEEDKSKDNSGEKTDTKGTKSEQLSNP
HDAC1, sequence (Q13547 whole entry): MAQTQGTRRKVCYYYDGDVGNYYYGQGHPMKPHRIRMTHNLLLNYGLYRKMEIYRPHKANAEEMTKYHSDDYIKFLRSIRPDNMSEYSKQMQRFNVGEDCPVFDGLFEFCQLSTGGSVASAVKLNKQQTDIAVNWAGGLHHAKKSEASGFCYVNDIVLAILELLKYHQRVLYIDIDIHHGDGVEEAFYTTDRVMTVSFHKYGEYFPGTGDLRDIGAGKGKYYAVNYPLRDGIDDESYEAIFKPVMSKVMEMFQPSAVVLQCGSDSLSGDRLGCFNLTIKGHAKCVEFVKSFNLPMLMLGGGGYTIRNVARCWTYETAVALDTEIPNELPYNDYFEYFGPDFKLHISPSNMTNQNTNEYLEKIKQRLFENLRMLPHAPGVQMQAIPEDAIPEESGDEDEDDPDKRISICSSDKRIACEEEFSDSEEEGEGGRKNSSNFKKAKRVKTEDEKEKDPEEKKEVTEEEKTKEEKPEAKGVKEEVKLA
HDAC3, sequence (O15379 whole entry): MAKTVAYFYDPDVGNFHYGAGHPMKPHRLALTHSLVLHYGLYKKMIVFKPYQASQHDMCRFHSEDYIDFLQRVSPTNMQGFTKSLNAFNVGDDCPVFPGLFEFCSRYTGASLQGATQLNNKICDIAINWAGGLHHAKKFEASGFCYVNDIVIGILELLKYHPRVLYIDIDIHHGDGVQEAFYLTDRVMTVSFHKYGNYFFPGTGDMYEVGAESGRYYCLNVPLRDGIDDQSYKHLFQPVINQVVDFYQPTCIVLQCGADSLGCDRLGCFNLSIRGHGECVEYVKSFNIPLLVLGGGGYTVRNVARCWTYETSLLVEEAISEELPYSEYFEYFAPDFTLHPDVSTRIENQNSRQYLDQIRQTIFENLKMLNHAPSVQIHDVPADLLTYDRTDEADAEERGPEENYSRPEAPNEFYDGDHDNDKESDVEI
HDAC3, sequence (Q9Y618 395-489 partner limits assumed): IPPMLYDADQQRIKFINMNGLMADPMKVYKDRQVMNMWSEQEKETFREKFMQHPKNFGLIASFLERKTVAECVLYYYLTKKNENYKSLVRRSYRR

| Molecule | activity at 10 µM ([1]; Homo sapiens) | other results |
| --- | --- | --- |
| O=C(Cc1ccc(/C=C/C(=O)c2ncccn2)cc1)Nc1ccccc1 [PPE-31, (E)-2-(4-(3-Oxo-3-(pyrimidin-2-yl)prop-1-en-1-yl)phenyl)-N-phenylacetamide] | 99.1% | – |
| CN(C)c1ccc(NC(=O)Cc2ccc(/C=C/C(=O)c3ncc[nH]3)cc2)cc1 [IPE-5, (E)-2-(4-(3-(1H-imidazol-2-yl)-3-oxoprop-1-en-1-yl)phenyl)-N-(4-(dimethylamino)phenyl)acetamid] | 52.1% | – |
| O=C(Cc1ccc(/C=C/C(=O)c2ccccc2O)cc1)Nc1ccccc1 [HPE-32, (E)-2-(4-(3-(2-Hydroxyphenyl)-3-oxoprop-1-en-1-yl)phenyl)-N-phenylacetamide] | 85.9% | – |
| COc1ccc(NC(=O)Cc2ccc(/C=C/C(=O)c3ncc[nH]3)cc2)cc1 [IPE-4, (E)-2-(4-(3-(1H-imidazol-2-yl)-3-oxoprop-1-en-1-yl)phenyl)-N-(4-methoxyphenyl)acetamide] | 66.8% | – |
| O=C(Cc1ccc(/C=C/C(=O)c2nccs2)cc1)Nc1ccccc1 [TPE-30, (E)-2-(4-(3-Oxo-3-(thiazol-2-yl)prop-1-en-1-yl)phenyl)-N-phenylacetamide] | 84.3% | growth inhibition activity (in words) [1]: inactive |
| O=C(Cc1ccc(/C=C/C(=O)c2ncc[nH]2)cc1)Nc1ccc(S(F)(F)(F)(F)F)cc1 [IPE-10, (E)-2-(-4(3-(1H-imidazol-2-yl)-3-oxoprop-1-en-1-yl)phenyl)-N-(4-pentafluorosulfaneyl)acetamide] | – | Mean % growth at 10 μM [1]: 64.07% |
| C#Cc1ccc(NC(=O)Cc2ccc(/C=C/C(=O)c3nccn3C)cc2)cc1 [IPE-27, (E)-N-(4-Ethynylphenyl)-2-(4-(3-(1-methyl-1H-imidazol-2-yl)-3-oxoprop-1-en-1-yl)phenyl)acetamide] | 53.5% | IC50 [2]: > 100 µM; IC50 [3]: > 100 µM; IC50 [4]: 12 ± 1 µM; remaining activity at 100 µM [4]: 20 to 60%; IC50 [5]: > 100 µM; IC50 [6]: > 100 µM |
| O=C(Cc1ccc(/C=C/C(=O)c2ncc[nH]2)cc1)Nc1c(F)c(F)c(F)c(F)c1F [IPE-13, (E)-2-(-4(3-(1H-imidazol-2-yl)-3-oxoprop-1-en-1-yl)phenyl)-N-(perfluorophenyl)acetamide] | 91.8% | – |
| O=C(Cc1ccc(/C=C/C(=O)c2ncc[nH]2)cc1)Nc1cc(C(F)(F)F)cc(C(F)(F)F)c1 [IPE-14, (E)-2-(-4(3-(1H-imidazol-2-yl)-3-oxoprop-1-en-1-yl)phenyl)-N-(bis(3,5-trifluoromethyl)phenyl)acetamide] | – | Mean % growth at 10 μM [1]: 77.21% |
| Cn1ccnc1C(=O)/C=C/c1ccc(CC(=O)NC2CCCCC2)cc1 [IPE-15, (E)-N-Cyclohexyl-2-(4-(3-(1-methyl-1H-imidazol-2-yl)-3-oxoprop-1-en-1-yl)phenyl)acetamide] | 57.7% | – |
| CN1CCc2c(c3ccccc3n2Cc2ccc(C(=O)NO)cc2)C1 [Tubastatin A, reference compound] | – | spindle collapse [7]: did not produce the same aberrant spindle; subG1 population [8]: little effect on subG1 |
| O=C(Cc1ccc(/C=C/C(=O)c2ncc[nH]2)cc1)Nc1cc(F)c(F)c(F)c1 [IPE-12, (E)-2-(-4(3-(1H-imidazol-2-yl)-3-oxoprop-1-en-1-yl)phenyl)-N-(3,4,5-trifluorophenyl)acetamide] | 51.1% | – |
| O=C(Cc1ccc(/C=C/C(=O)c2ncc[nH]2)cc1)NC1CCCCC1 [IPE-2, (E)-2-(4-(3-(1H-Imidazol-2-yl)-3-oxoprop-1-en-1-yl)phenyl)-N-cyclohexylacetamide] | 70% | growth inhibition activity (in words) [1]: almost completely inactive |
| CCn1ccnc1C(=O)/C=C/c1ccc(CC(=O)Nc2ccc(F)cc2)cc1 [IPE-21, (E)-2-(4-(3-(1-Ethyl-1H-imidazol-2-yl)-3-oxoprop-1-en-1-yl)phenyl)-N-(4-fluorophenyl)acetamide] | 29.2% | – |
| CN(C)c1ccc(NC(=O)Cc2ccc(/C=C/C(=O)c3ccccc3O)cc2)cc1 [HPE-35, (E)-N-(4-(Dimethylamino)phenyl)-2-(4-(3-(2-hydroxyphenyl)-3-oxoprop-1-en-1-yl)phenyl)acetamide] | 85.9% | – |
| 4-(3-(2-Hydroxyphenyl)-3-oxopropyl)phenyl)-N-(naphthalen-1-yl)acetamide [HPE-33] | – | Mean % growth at 10 μM [1]: 91.98% |
| O=C(Cc1ccc(C(O)CC(=O)c2ccccc2O)cc1)Nc1ccccc1 (stereo not drawn) [HPE-34, 2-(4-(1-Hydroxy-3-(2-hydroxyphenyl)-3-oxopropyl)phenyl)-N-phenylacetamide] | 89.6% | – |
| Cn1ccnc1C(=O)/C=C/c1ccc(CC(=O)Nc2ccc(Cl)cc2)cc1 [IPE-17, (E)-N-(4-chlorophenyl)-2-(4-(3-(1-methyl-1H-imidazol-2-yl)-3-oxoprop-1-en-1-yl)phenyl)acetamide] | 19.3% | – |
| Cn1ccnc1C(=O)C1CC1c1ccc(CC(=O)Nc2ccc(Br)cc2)cc1 (stereo not drawn) [IPE-29, N-(4-bromophenyl)-2-(4-(2-(1-methyl-1H-imidazole-2-carbonyl)cyclopropyl)phenyl)acetamide] | 98.7% | remaining activity at 100 µM [4]: 20 to 60%; growth inhibition activity (in words) [1]: virtually inactive |
| O=C(Cc1ccc(/C=C/C(=O)c2ncc[nH]2)cc1)Nc1ccc(C(F)(F)F)cc1 [IPE-11, (E)-2-(4-(3-(1H-Imidazole-2-yl)-3-oxoprop-1-en-1-yl)phenyl)-N-(4-(trifluoromethyl)phenyl)acetamide] | 23.5% | – |
| O=C(Cc1ccc(/C=C/C(=O)c2nccn2Cc2ccccc2)cc1)Nc1ccc(F)cc1 [IPE-20, (E)-2-(4-(3-(1-Benzyl-1H-imidazol-2-yl)-3-oxoprop-1-en-1-yl)phenyl)-N-(4-fluorophenyl)acetamide] | 54.7% | – |
| O=C(Cc1ccc(/C=C/C(=O)c2ccccc2O)cc1)Nc1cccc2ccccc12 [HPE-36, (E)-2-(4-(3-(2-Hydroxyphenyl)-3-oxoprop-1-en-1-yl)phenyl)-N-(naphthalen-1-yl)acetamide] | 96.2% | – |
| O=C(Cc1ccc(/C=C/C(=O)c2ncc[nH]2)cc1)Nc1ccccc1 [IPE-1, (E)-2-(4-(3-(1H-Imidazol-2-yl)-3-oxoprop-1-en-1-yl)phenyl)-N-phenylacetamide] | 45.3% | inhibition at 10 µM ([1]; Homo sapiens, read-out: growth inhibition at 10 μM): > 50% |
| O=C(Cc1ccc(/C=C/C(=O)c2ncc[nH]2)cc1)Nc1cccc2ccccc12 [IPE-6, (E)-2-(4-(3-(1H-imidazol-2-yl)-3-oxoprop-1-en-1-yl)phenyl)-N-(naphthalen-1-yl)acetamide] | 76.3% | – |
| Cn1ccnc1C(=O)/C=C/c1ccc(CC(=O)Nc2ccc(C(F)(F)F)cc2)cc1 [IPE-23, (E)-2-(4-(3-(1-methyl-1H-imidazol-2-yl)-3-oxoprop-1-en-1-yl)phenyl)-N-(4-(trifluoromethyl)phenyl)acetamide] | 13% | – |
| O=C(Cc1ccc(CCC(=O)c2ncc[nH]2)cc1)Nc1ccccc1 [IPE-28, 2-(4-(3-(1H-imidazol-2-yl)-3-oxopropyl)phenyl)-N-phenylacetamide] | 92.8% | growth inhibition activity (in words) [1]: virtually inactive |
